Data published in publication PMC3608840 (Journal of biomolecular screening, 2012).

Experiments:
transmembrane PAP = test: Cell-based calcium mobilization assay of AMP hydrolysis by transmembrane PAP; settings: HEK293 cells expressing hA2B + Gαq-s5 + transmembrane PAP, 1 mM AMP
[1] = system: equilibrative nucleoside transporter 1 (ENT1); settings: cited from earlier work
ALP [2] = test: 5′-AMP hydrolysis; format: biochemical, bovine; settings: for ALP 5′-AMP Hydrolysis IC50: 100 μM AMP
hPAP [3] = molecular target: T1, hPAP (Homo sapiens, UniProt P15309); test: Fluorogenic; format: biochemical
T1 sequence (P15309 33-386): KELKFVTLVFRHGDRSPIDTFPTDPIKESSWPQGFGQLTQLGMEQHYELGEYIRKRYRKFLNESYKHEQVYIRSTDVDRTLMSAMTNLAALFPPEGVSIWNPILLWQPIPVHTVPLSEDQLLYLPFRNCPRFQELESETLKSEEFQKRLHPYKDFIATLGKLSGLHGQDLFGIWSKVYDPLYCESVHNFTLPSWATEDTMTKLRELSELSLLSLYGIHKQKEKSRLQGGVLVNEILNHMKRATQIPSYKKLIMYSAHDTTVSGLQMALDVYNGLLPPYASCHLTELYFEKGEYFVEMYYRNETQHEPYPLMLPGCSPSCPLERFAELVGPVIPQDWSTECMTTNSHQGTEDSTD

mPAP [4] = molecular target: T2, mPAP (Mus musculus, UniProt Q8CE08); test: Fluorogenic; format: biochemical
T2 sequence (Q8CE08 32-381): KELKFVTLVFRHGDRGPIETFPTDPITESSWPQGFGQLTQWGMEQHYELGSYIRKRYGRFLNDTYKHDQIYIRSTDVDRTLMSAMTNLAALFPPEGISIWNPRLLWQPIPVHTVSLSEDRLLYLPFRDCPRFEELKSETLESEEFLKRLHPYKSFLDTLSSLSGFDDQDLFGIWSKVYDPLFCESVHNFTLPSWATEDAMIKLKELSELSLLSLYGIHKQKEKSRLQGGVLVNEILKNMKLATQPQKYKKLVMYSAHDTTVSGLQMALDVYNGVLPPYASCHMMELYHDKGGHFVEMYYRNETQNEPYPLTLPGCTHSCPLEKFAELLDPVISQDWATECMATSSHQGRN

ALP [5] = test: Fluorogenic; format: biochemical, bovine; settings: for ALP Fluorogenic Assay IC50: DiFMUP substrate, pH 8.0
How it was run: (§1)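 Bovine ALP (5 pM final; 50 mM Tris-HCl pH 8.0) or potato acid phosphatase (1.5 nM final; 50 mM sodium acetate pH 5.3), each buffer with 0.01% Tween-20, or human PTP-1B. 12-point in-plate compound series, 15 min room-temperature preincubation with enzyme, then 100 μM DiFMUP final. Fluorescence (ex 340/em 450 nm) read each min for 3 min. Change normalized to enzyme and no-enzyme controls, sigmoidal dose-response fit.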

hPAP [6] = molecular target: T1, hPAP; test: 5′-AMP hydrolysis; format: biochemical
A2B adenosine receptor = molecular target: T3, A2B adenosine receptor (Homo sapiens, UniProt P29275); test: A2B receptor activation by adenosine in calcium mobilization assay; format: cell-based; settings: BABPA 5 μM, pCPT-cAMP 100 μM; 1 mM adenosine as ligand
T3 sequence (P29275 1-332): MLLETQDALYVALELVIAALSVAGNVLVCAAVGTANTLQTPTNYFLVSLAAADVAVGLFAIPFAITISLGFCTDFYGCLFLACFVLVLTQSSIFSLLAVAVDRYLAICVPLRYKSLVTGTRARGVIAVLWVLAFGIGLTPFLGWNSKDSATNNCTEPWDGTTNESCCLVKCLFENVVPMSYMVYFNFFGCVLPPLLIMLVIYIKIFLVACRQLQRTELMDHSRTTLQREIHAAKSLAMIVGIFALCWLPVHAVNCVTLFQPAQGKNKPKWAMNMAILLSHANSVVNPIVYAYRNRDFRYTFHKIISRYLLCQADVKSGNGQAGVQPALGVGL

pAP [7] = test: Fluorogenic; format: biochemical, potato
How it was run: as §1

PTP = molecular target: T4, PTP (Homo sapiens, UniProt P18031); test: Fluorogenic assay, Protein Tyrosine Phosphatase-1B; format: biochemical; settings: data not shown
T4 sequence (P18031 1-435): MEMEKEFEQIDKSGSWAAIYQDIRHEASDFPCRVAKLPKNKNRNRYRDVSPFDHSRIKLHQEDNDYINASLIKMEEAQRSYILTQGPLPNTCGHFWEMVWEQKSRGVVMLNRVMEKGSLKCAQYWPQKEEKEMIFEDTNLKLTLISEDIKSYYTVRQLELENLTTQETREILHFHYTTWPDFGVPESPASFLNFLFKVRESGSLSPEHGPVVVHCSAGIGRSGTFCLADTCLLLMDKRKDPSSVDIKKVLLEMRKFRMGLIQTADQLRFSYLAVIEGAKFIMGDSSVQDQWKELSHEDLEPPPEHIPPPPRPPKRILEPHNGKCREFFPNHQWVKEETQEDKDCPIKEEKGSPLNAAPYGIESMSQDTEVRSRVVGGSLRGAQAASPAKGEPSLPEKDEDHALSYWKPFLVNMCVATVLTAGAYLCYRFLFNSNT
How it was run: as §1

mPAP [8] = molecular target: T2, mPAP; test: 5′-AMP hydrolysis; format: biochemical; settings: for Normalized inhibition of mPAP, 5′-AMP hydrolysis (in words): compound at 100 μM
HEK293 cells = test: Cell killing in the cell-based calcium mobilization assay
PAP [9] = settings: cited from earlier work
[10] = read-out: hPAP Fluorogenic Assay IC50, DiFMUP substrate, pH 7.0
[11] = read-out: hPAP 5′-AMP Hydrolysis IC50, 400 μM AMP, pH 7.0

## Nc1ncnc2c1nc(Sc1ccc(Cl)cc1)n2C1OC2COP(=O)(O)O[C@H]2C1O (stereo in doubt) [compound 21, 8-(4-Chlorophenylthio)-cAMP sodium]
Transmembrane PAP
  Inhibition of hydrolysis of AMP to adenosine by transmembrane PAP (in words): dose-dependently inhibited
[1]
  Block of ENT1 (in words): blocked
ALP [2]
  ALP 5′-AMP Hydrolysis IC50: Inactive
hPAP [3]; [10]
  IC50: 39.8 µM
mPAP [4]; read-out: mPAP Fluorogenic Assay IC50, DiFMUP substrate, pH 7.0
  IC50: 35.5 µM
ALP [5]
  Inhibition of ALP, fluorogenic substrate (in words): Neither pCPT-cAMP nor pCPT-cGMP inhibited
  ALP Fluorogenic Assay IC50: Inactive
hPAP [6]; [11]
  IC50: 5.66 µM
A2B adenosine receptor
  Block of A2B receptor activation by adenosine (in words): did not block
pAP [7]
  Inhibition of pAP, fluorogenic substrate (in words): Neither pCPT-cAMP nor pCPT-cGMP inhibited
pAP [7]; DiFMUP substrate, pH 5.3
  pAP Fluorogenic Assay IC50: Inactive
PTP
  Inhibition of PTP, fluorogenic substrate (in words): Neither pCPT-cAMP nor pCPT-cGMP inhibited
mPAP [8]; read-out: mPAP 5′-AMP Hydrolysis IC50, 1 mM AMP, pH 7.0
  IC50: 20.2 µM

## Clc1ccc(C(c2ccc(Cl)cc2)n2cc[n+](CC(OCc3ccc(Cl)cc3Cl)c3ccc(Cl)cc3Cl)c2)cc1 (stereo not drawn) [compound 29, Calmidazolium chloride]
HEK293 cells
  Cell killing (in words): killed the cells
ALP [2]
  ALP 5′-AMP Hydrolysis IC50: Inactive
hPAP [3]
  IC50: 44.7 µM
mPAP [4]
  IC50: 39.8 µM
ALP [5]
  ALP Fluorogenic Assay IC50: Inactive
hPAP [6]
  IC50: 1.48 µM
pAP [7]; DiFMUP substrate, pH 5.3
  pAP Fluorogenic Assay IC50: Inactive
mPAP [8]
  IC50: 11.6 µM

## O=C([O-])[C@H](O)[C@@H](O)C(=O)[O-].[Na+].[Na+] [L-(+)-tartrate]
ALP [2]; 10 mM
  Inhibition of ALP, 5′-AMP hydrolysis (in words): did not inhibit
hPAP [6]; 10 mM
  Inhibition of hPAP, 5′-AMP hydrolysis (in words): inhibited
mPAP [8]; 10 mM
  Inhibition of mPAP, 5′-AMP hydrolysis (in words): inhibited

## O=c1c(O)c(-c2cc(O)c(O)c(O)c2)oc2cc(O)cc(O)c12 [compound 97, Myricetin]
ALP [2]
  ALP 5′-AMP Hydrolysis IC50: Inactive
hPAP [3]
  IC50: 44.7 µM
ALP [5]
  ALP Fluorogenic Assay IC50: Inactive
hPAP [6]
  IC50: 26.5 µM
pAP [7]; DiFMUP substrate, pH 5.3
  pAP Fluorogenic Assay IC50: Inactive

## CCCCCCC(C)(C)c1ccc([C@@H]2C[C@H](O)CC[C@H]2CCCO)c(O)c1 [compound 96, CP-55940]
ALP [2]
  ALP 5′-AMP Hydrolysis IC50: Inactive
hPAP [3]
  IC50: 31.6 µM
mPAP [4]
  IC50: 15.8 µM
ALP [5]
  ALP Fluorogenic Assay IC50: Inactive
hPAP [6]; 400 μM AMP, pH 7.0
  hPAP 5′-AMP Hydrolysis IC50: Inactive
pAP [7]; read-out: pAP Fluorogenic Assay IC50, DiFMUP substrate, pH 5.3
  IC50: 39.8 µM
mPAP [8]; 1 mM AMP, pH 7.0
  mPAP 5′-AMP Hydrolysis IC50: Inactive
mPAP [8]
  Normalized inhibition of mPAP, 5′-AMP hydrolysis (in words): did not inhibit

## CCCOc1ccc2ccccc2c1/C=C/c1nc(O)c([N+](=O)[O-])c(=O)[nH]1 [Compound 49, 6-hydroxy-5-nitro-2-[(E)-2-(2-propoxy-naphthalen-1-yl)-vinyl]-3H-pyrimidin-4-one]
ALP [2]; compound at 100 μM
  Inhibition of ALP, 5′-AMP hydrolysis (in words): did not inhibit
hPAP [6]
  IC50: 2.9 µM
mPAP [8]
  IC50: 42.9 µM

## Nc1nc2c(nc(Sc3ccc(Cl)cc3)n2[C@@H]2O[C@@H]3COP(=O)(O)O[C@H]3[C@H]2O)c(=O)[nH]1 [pCPT-cGMP, 8-(4-chlorophenylthio) cGMP]
Transmembrane PAP
  Inhibition of hydrolysis of AMP to adenosine by transmembrane PAP (in words): inhibited
hPAP [3]; read-out: IC50 human secretory PAP, fluorogenic substrate
  IC50: 31.1 µM
mPAP [4]; read-out: IC50 mouse secretory PAP, fluorogenic substrate
  IC50: 49.7 µM
ALP [5]
  Inhibition of ALP, fluorogenic substrate (in words): Neither pCPT-cAMP nor pCPT-cGMP inhibited
hPAP [6]; pH 7.0
  Inhibition of human secretory PAP in vitro using AMP as substrate (in words): inhibited
pAP [7]
  Inhibition of pAP, fluorogenic substrate (in words): Neither pCPT-cAMP nor pCPT-cGMP inhibited
PTP
  Inhibition of PTP, fluorogenic substrate (in words): Neither pCPT-cAMP nor pCPT-cGMP inhibited
mPAP [8]; pH 7.0
  Inhibition of mouse secretory PAP in vitro using AMP as substrate (in words): inhibited

## COc1ccc2c(c1)c(CC(=O)O)c(C)n2Cc1ccc(Cl)cc1 [compound 17, 1-(4-Chlorobenzyl)-5-methoxy-2-methylindole-3-acetic acid]
ALP [2]
  ALP 5′-AMP Hydrolysis IC50: Inactive
hPAP [3]; [10]
  IC50: 39.8 µM
mPAP [4]; DiFMUP substrate, pH 7.0
  mPAP Fluorogenic Assay IC50: Inactive
ALP [5]
  ALP Fluorogenic Assay IC50: Inactive
hPAP [6]; [11]
  IC50: 46.3 µM
pAP [7]; DiFMUP substrate, pH 5.3
  pAP Fluorogenic Assay IC50: Inactive
mPAP [8]; 1 mM AMP, pH 7.0
  mPAP 5′-AMP Hydrolysis IC50: Inactive
mPAP [8]
  Normalized inhibition of mPAP, 5′-AMP hydrolysis (in words): did not inhibit

## O=P(O)(O)C(NCc1ccccc1)c1ccccc1 (stereo not drawn) [BABPA, α-Benzylaminobenzylphosphonic acid]
Transmembrane PAP
  Inhibition of hydrolysis of AMP to adenosine by transmembrane PAP (in words): dose-dependently inhibited
hPAP [3]; read-out: IC50 hPAP, fluorogenic assay, positive control, DiFMUP substrate
  IC50: 0.00497 µM
PAP [9]
  Inhibition of PAP (potency in words): low nanomolar range
mPAP [4]; read-out: IC50 mPAP, fluorogenic assay, positive control, DiFMUP substrate
  IC50: 0.0206 µM
A2B adenosine receptor
  Block of A2B receptor activation by adenosine (in words): did not block

## CCn1cc(C(=O)O)c(=O)c2ccc(C)nc21 [compound 77, Nalidixic acid sodium]
ALP [2]
  ALP 5′-AMP Hydrolysis IC50: Inactive
hPAP [3]
  IC50: 28.2 µM
mPAP [4]
  IC50: 2.8 µM
ALP [5]
  ALP Fluorogenic Assay IC50: Inactive
hPAP [6]
  IC50: 20.5 µM
pAP [7]; DiFMUP substrate, pH 5.3
  pAP Fluorogenic Assay IC50: Inactive
mPAP [8]
  IC50: 20.6 µM

## O=c1c(O)c(-c2ccc(O)c(O)c2)oc2cc(O)cc(O)c12 [compound 70, Quercetin]
ALP [2]
  ALP 5′-AMP Hydrolysis IC50: Inactive
hPAP [3]
  IC50: 31.6 µM
mPAP [4]; DiFMUP substrate, pH 7.0
  mPAP Fluorogenic Assay IC50: Inactive
ALP [5]
  ALP Fluorogenic Assay IC50: Inactive
hPAP [6]; 400 μM AMP, pH 7.0
  hPAP 5′-AMP Hydrolysis IC50: Inactive
pAP [7]; DiFMUP substrate, pH 5.3
  pAP Fluorogenic Assay IC50: Inactive
mPAP [8]; 1 mM AMP, pH 7.0
  mPAP 5′-AMP Hydrolysis IC50: Inactive
mPAP [8]
  Normalized inhibition of mPAP, 5′-AMP hydrolysis (in words): did not inhibit

## O=C(O)c1nn(Cc2ccc(Cl)cc2Cl)c2ccccc12 [compound 9, Lonidamine]
HEK293 cells
  Cell killing (in words): killed the cells
ALP [2]
  ALP 5′-AMP Hydrolysis IC50: Inactive
hPAP [3]
  IC50: 50.1 µM
mPAP [4]; DiFMUP substrate, pH 7.0
  mPAP Fluorogenic Assay IC50: Inactive
ALP [5]
  ALP Fluorogenic Assay IC50: Inactive
hPAP [6]
  IC50: 15.5 µM
pAP [7]; DiFMUP substrate, pH 5.3
  pAP Fluorogenic Assay IC50: Inactive
mPAP [8]
  IC50: 31.1 µM
